Measured values: ChEMBL document CHEMBL3421565, “β-D-2'-C-Methyl-2,6-diaminopurine Ribonucleoside Phosphoramidates are Potent and Selective Inhibitors of Hepatitis C Virus (HCV) and Are Bioconverted Intracellularly to Bioactive 2,6-Diaminopurine and Guanosine 5'-Triphosphate Forms” (J Med Chem, 2015)
Activity calls are given as the source filed them. The calls are words filed in the database; no cut-off is given here.

Columns and labels:
[1] = Drug metabolism in human primary hepatocytes assessed as 2'-C-Me-DAPN-TP level at 50 uM incubated for 4 hrs at 37 degC by LC-MS/MS method; assay type: ADME, cell-based, Hepatocyte
Outline: (§1)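 Huh-7 cells (after attachment) or freshly plated primary human hepatocytes (after overnight acclimatation), 1 × 10⁶ cells/well, exposed to 50 μM compound for 4 h at 37 °C. Cells washed twice with ice-cold PBS and extracted overnight at −20 °C in 70% methanol containing 20 nM ddATP. Mono-, di- and triphosphates quantified by LC–MS/MS as pmol/10⁶ cells; three replicates.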

[2] = Drug metabolism in human HuH7 cells assessed as 2'-C-Me-GTP level at 50 uM incubated for 4 hrs at 37 degC by LC-MS/MS method; assay type: ADME, cell-based; settings: huh-7, 4 h; outline: as §1
[3] = test system: HepG2; test: Mitochondrial toxicity in human HepG2 cells assessed as effect on nuclear beta-actin DNA level incubated for 14 days by real-time PCR method; assay type: cell-based; settings: hepg2, 336 h
Outline: (§2)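 HepG2 cells in DMEM with 4.5 g/L glucose and 10% heat-inactivated FBS, seeded at 5000 cells/well on collagen; compounds added 1 day later at final 1–50 μM. Medium and compound renewed every 3–4 days for 14 days; duplicates in two independent experiments. COXII mtDNA and nuclear β-actin DNA measured by real-time PCR, normalised to untreated control; IC₅₀ calculated.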

[4] = test system: HepG2; test: Mitochondrial toxicity in human HepG2 cells assessed as induction of lactic acid levels at 1 uM incubated for 14 days; assay type: cell-based; settings: hepg2, 336 h
Outline: (§3)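 After 14 days of HepG2 exposure to compound (same culture regimen as the mtDNA assay), lactic acid in culture supernatant quantified with a D-/L-lactic acid kit by absorbance. Results expressed as % lactic acid over % nuclear DNA (β-actin control); mean of triplicates from a single plate.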

[5] = test system: Hepatitis C virus; test: Antiviral activity against HCV infected in human HuH7 cells assessed as reduction in replicon RNA levels incubated for 5 days by RT-PCR assay; assay type: functional, organism-based, Hepacivirus hominis; settings: Huh-7, 120 h
Outline: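 Huh-7 clone B cells carrying HCV replicon RNA, seeded at 3000 cells/well; compounds added in dose response in triplicate right after seeding. Incubated 5 days at 37 °C, 5% CO₂. Total RNA extracted; replicon RNA and rRNA internal control co-amplified by one-step multiplex real-time RT-PCR. Antiviral effect taken as ΔCt versus no-drug control; cytotoxicity read from rRNA reduction.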

[6] = test system: HepG2; test: Mitochondrial toxicity in human HepG2 cells assessed as effect on mitochondrial cytochrome c oxidase subunit 2 DNA level incubated for 14 days by real-time PCR method; assay type: cell-based; settings: hepg2, 336 h; outline: as §2
[7] = test system: Vero; test: Cytotoxicity against African green monkey Vero cells assessed as reduction in cell viability incubated for 5 days by Cell-titer 96 aqueous one solution cell proliferation assay; assay type: cell-based; settings: chlorocebus sabaeus, vero, 120 h
[8] = test system: HepG2; test: Mitochondrial toxicity in human HepG2 cells assessed as induction of lactic acid levels at 10 uM incubated for 14 days; assay type: cell-based; settings: hepg2, 336 h; outline: as §3
[9] = test system: HepG2; test: Mitochondrial toxicity in human HepG2 cells assessed as induction of lactic acid levels at 50 uM incubated for 14 days; assay type: cell-based; settings: hepg2, 336 h; outline: as §3
[10] = Drug metabolism in human HuH7 cells assessed as 2'-C-Me-DAPN-TP level per million cells at 50 uM incubated for 4 hrs at 37 degC by LC-MS/MS method; assay type: ADME, cell-based; settings: huh-7, 4 h; outline: as §1
[11] = test system: Hepatocyte; test: Drug level in human primary hepatocytes treated with 50 uM beta-D-2,6-diaminopurine nucleoside assessed as compound formation incubated for 4 hrs at 37 degC by LC-MS/MS method; assay type: ADME, cell-based
Outline: (§4)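 Freshly plated primary human hepatocytes seeded at 1 × 10⁶ per well and acclimated overnight, then given 50 μM compound for 4 h at 37 °C. After two ice-cold PBS washes, extraction ran overnight at −20 °C in 70% methanol with 20 nM ddATP. Dried extracts went to LC–MS/MS for intracellular metabolites, as three replicates from one plate, ±SD.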

[12] = (§5) Drug level in human HuH7 cells treated with 50 uM Isopropyl 3-(2-(((S)-(((2R,3S,4R,5R)-5-(2,6-Diamino-9H-purin-9-yl)-3,4-dihydroxy-4-methyltetrahydrofuran-2-yl)methoxy)-(((S)-1-isopropoxy-1-oxopropan-2-yl)amino)phosphoryl)oxy)-phenyl)propanoate 15c(Sp) and Isopropyl 3-(2-(((R)-(((2R,3S,4R,5R)-5-(2,6-Diamino-9H-purin-9-yl)-3,4-dihydroxy-4-methyltetrahydrofuran-2-yl)methoxy)(((S)-1-isopropoxy-1-oxopropan-2-yl)amino)phosphoryl)oxy)phenyl)propanoate assessed as compound formation incubated for 4 hrs at 37 degC by LC-MS/MS method; assay type: ADME, cell-based; settings: huh-7, 4 h
Outline: (§6)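 Huh-7 cells seeded at 1 × 10⁶ per well and exposed to 50 μM compound after attachment, 4 h at 37 °C. Cells washed twice with ice-cold PBS, then extracted overnight at −20 °C in 70% methanol containing 20 nM ddATP. Supernatants were dried and analysed by LC–MS/MS for parent nucleoside and its mono-, di- and triphosphates (pmol/10⁶ cells).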

[13] = test system: Hepatocyte; test: as §5, with “primary hepatocytes” for “HuH7 cells”; assay type: ADME, cell-based; outline: as §4
[14] = (§7) Inhibition of HCV C-terminal His-tagged NS5Bdelta21 enzyme assessed as reduction in NS5B-mediated RNA polymerization using [32P]-GpG primer, RNA template and rNTP nucleotide mix incubated for 120 mins by PAGE method; set-up: species or system Hepacivirus hominis
Outline: (§8)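 Purified NS5BΔ21 (C-terminal His tag), 1 μM, at 30 °C with 1 μM 20-mer RNA template and 1 μM ³²P-GpG primer. Buffer was 40 mM Tris pH 7.5, 6 mM NaCl, 2 mM MgCl₂. Started with 10 μM NTP mix, 1 μM competing NTP and triphosphate inhibitor at 0–100 μM. Products run on 20% denaturing PAGE and quantified; IC₅₀ calculated.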

[15] = test system: Hepacivirus hominis; test: as §7; outline: as §8
[16] = Drug level in human HuH7 cells treated with 50 uM beta-D-2,6-diaminopurine nucleoside assessed as compound formation incubated for 4 hrs at 37 degC by LC-MS/MS method; assay type: ADME, cell-based; settings: huh-7, 4 h; outline: as §6
[17] = test system: Hepacivirus hominis; test: Inhibition of HCV C-terminal His-tagged NS5Bdelta21 enzyme assessed as induction of pausing at sites of AMP incorporation during NS5B-mediated RNA polymerization using [32P]-GpG primer, RNA template and rNTP nucleotide mix incubated for 120 mins by PAGE method
Outline: as §8, with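 “μM. Stopped at 120 min with EDTA/formamide.” for “μM.”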

[18] = Drug level in human HuH7 cells treated with 50 uM Ethyl 3-(2-(((R)-(((2R,3R,4R,5R)-5-(2,6-Diamino-9H-purin-9-yl)-3,4-dihydroxy-4-methyltetrahydrofuran-2-yl)methoxy)(((S)-1-ethoxy-1-oxopropan-2-yl)amino)phosphoryl)oxy)phenyl)-propanoate assessed as compound formation incubated for 4 hrs at 37 degC by LC-MS/MS method; assay type: ADME, cell-based; settings: huh-7, 4 h; outline: as §6
[19] = test system: Hepatocyte; test: Drug level in human primary hepatocytes treated with 50 uM Ethyl 3-(2-(((R)-(((2R,3R,4R,5R)-5-(2,6-Diamino-9H-purin-9-yl)-3,4-dihydroxy-4-methyltetrahydrofuran-2-yl)methoxy)(((S)-1-ethoxy-1-oxopropan-2-yl)amino)phosphoryl)oxy)phenyl)-propanoate assessed as compound formation incubated for 4 hrs at 37 degC by LC-MS/MS method; assay type: ADME, cell-based; outline: as §4

SMILES | Drug metabolism [1] | Drug metabolism [2] | CC50 [3] [µM] | Activity [4] [%] | EC50 [5] [µM] | EC90 [5] [µM] | CC50 [6] [µM] | CC50 [7] [µM] | Activity [8] [%] | Activity [9] [%] | Drug metabolism [10] | Drug metabolism [11] | Drug metabolism [12] | Drug metabolism [13] | IC50 [14] [µM] | inhibition [15] | Drug metabolism [16] | inhibition [17] | Drug metabolism [18] | Drug metabolism [19]
CC(C)OC(=O)CCc1ccccc1OP(=O)(N[C@@H](C)C(=O)OC(C)C)OC[C@H]1O[C@@H](n2cnc3c(N)nc(N)nc32)[C@](C)(O)[C@H]1O (stereo not given in full) | metabolite_detected | metabolite_detected | > 50 | 90 | 0.7 | 2.5 | > 50 | > 100 | 81 | 80 | metabolite_detected | – | – | – | – | – | – | – | – | –
C[C@@]1(O)[C@H](O)[C@@H](COP(=O)(O)OP(=O)(O)OP(=O)(O)O)O[C@H]1n1cnc2c(N)nc(N)nc21 | – | – | – | – | – | – | – | – | – | – | – | metabolite_detected | metabolite_detected | metabolite_detected | 3.4 | Dose-dependent effect | metabolite_detected | Active | metabolite_detected | metabolite_detected
